# ChEMBL document CHEMBL1152808, “Novel adenosine-derived inhibitors of 70 kDa heat shock protein, discovered through structure-based design” (J Med Chem, 2009)
# The source made the active and inactive calls. The calls are words filed in the database; no cut-off is given here.
# How the values were obtained:
# HCT-116 [1] = test: Cytotoxicity against human HCT116 cells by SRB assay; format: functional
# Method in brief: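 HCT116 human colon tumour cells; growth inhibition measured by sulforhodamine B (SRB) staining; GI50 reported.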
# [2] = Displacement of fluorescein labeled N6-(6-amino)hexyl-ATP-5-FAM from HSP70 by fluorescence polarization assay
# Method in brief: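 Competitive FP binding: displacement of fluorescein-labelled ATP-based probe N6-(6-amino)hexyl-ATP-5-FAM (probe KD 0.4 µM) from HSP70 at 0.4 µM protein; IC50 from binding competition.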
# [3] = Binding affinity to HSP90 by fluorescence polarization assay
# [4] = Binding affinity to HSP70 by Biocore direct binding assay
# Method in brief: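 SPR direct binding: double His-tagged HSP70 construct immobilized on a Biacore sensor chip; KD determined from direct ligand binding.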
# HCT-116 [5] = test: Inhibition of HSP70 in human HCT116 cells assessed as reduction of […] protein levels after 24 hrs by Western blot; format: cell-based
# Method in brief: (§1)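 HCT116 cells exposed to compound for 24 h at 0.05 or 0.1 µM or 2.5-40 µM. Raf-1, Her2 and HSP70 expression detected by Western blot. GAPDH served as loading control.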
# HCT-116 [6] = test: Inhibition of HSP70 in human HCT116 cells assessed as reduction of Raf1 protein levels after 24 hrs by Western blot; format: cell-based; method in brief: as §1
smiles,measurement,setting,value
Nc1ncnc2c1nc(NCc1ccc3c(c1)OCO3)n2[C@@H]1O[C@H](CO)[C@@H](O)[C@H]1O,GI50,HCT-116 [1],> 80 µM
same,IC50,[2],4.9 µM
same,IC50,[3],> 400 µM
Nc1ncnc2c1nc(NCc1ccc(Cl)c(Cl)c1)n2[C@@H]1O[C@H](COCc2cc(F)c(F)c(F)c2)[C@@H](O)[C@H]1O,GI50,HCT-116 [1],13 µM
same,Kd,[4],4.2 µM
same,IC50,[2],1.7 µM
same,IC50,[3],> 400 µM
Nc1ncnc2c1nc(NCc1ccc3ncccc3c1)n2[C@@H]1O[C@H](CO)[C@@H](O)[C@H]1O,GI50,HCT-116 [1],> 80 µM
same,IC50,[2],2.9 µM
same,IC50,[3],> 400 µM
N#Cc1ccc(COC[C@H]2O[C@@H](n3c(NCc4ccc5ncccc5c4)nc4c(N)ncnc43)[C@H](O)[C@@H]2O)cc1,GI50,HCT-116 [1],> 80 µM
same,Kd,[4],0.05 µM
same,IC50,[2],0.9 µM
same,IC50,[3],> 400 µM
N#Cc1ccc(COC[C@H]2O[C@@H](n3c(NCc4ccc(Cl)c(Cl)c4)nc4c(N)ncnc43)[C@H](O)[C@@H]2O)cc1,GI50,HCT-116 [1],5 µM
same,Kd,[4],0.3 µM
same,Activity,HCT-116 [5],Active
same,IC50,[2],0.5 µM
same,Activity,HCT-116 [6],Active
same,IC50,[3],> 400 µM
Nc1ncnc2c1nc(NCc1ccccc1)n2[C@@H]1O[C@H](CO)[C@@H](O)[C@H]1O,GI50,HCT-116 [1],> 80 µM
same,IC50,[2],10 µM
same,IC50,[3],> 400 µM
Nc1ncnc2c1ncn2[C@@H]1O[C@H](COP(=O)(O)OP(=O)(O)O)[C@@H](O)[C@H]1O [ADENOSINE DIPHOSPHATE],Kd,[4],0.5 µM
same,IC50,[2],0.5 µM
same,IC50,[3],> 400 µM
N#Cc1ccc(COC[C@H]2O[C@@H](n3c(NCc4ccccc4)nc4c(N)ncnc43)[C@H](O)[C@@H]2O)cc1,GI50,HCT-116 [1],> 80 µM
same,Kd,[4],0.2 µM
same,IC50,[2],1.3 µM
same,IC50,[3],> 400 µM
Nc1ncnc2c1ncn2[C@@H]1O[C@H](CO)[C@@H](O)[C@H]1O [ADENOSINE],IC50,[2],560 µM
same,IC50,[3],> 400 µM
Nc1ncnc2c1nc(NCc1ccc3ncccc3c1)n2[C@@H]1O[C@H](COCc2cc(F)c(F)c(F)c2)[C@@H](O)[C@H]1O,GI50,HCT-116 [1],18 µM
same,Kd,[4],0.12 µM
same,IC50,[2],< 0.4 µM
same,IC50,[3],> 400 µM
Nc1ncnc2c1nc(NCc1ccc(Cl)c(Cl)c1)n2[C@@H]1O[C@H](COCc2ccccc2)[C@@H](O)[C@H]1O,GI50,HCT-116 [1],> 80 µM
same,IC50,[2],2.4 µM
same,IC50,[3],> 400 µM
Nc1ncnc2c1nc(N)n2[C@@H]1O[C@H](CO)[C@@H](O)[C@H]1O,GI50,HCT-116 [1],0.05 µM
same,Kd,[4],11 µM
same,Activity,HCT-116 [5],inactive
same,IC50,[2],9.4 µM
same,Activity,HCT-116 [6],inactive
same,IC50,[3],> 400 µM
Nc1ncnc2c1ncn2[C@@H]1O[C@H](COP(=O)(O)OP(=O)(O)OP(=O)(O)O)[C@@H](O)[C@H]1O [ADENOSINE TRIPHOSPHATE],IC50,[2],0.5 µM
same,IC50,[3],> 400 µM
Nc1ncnc2c1nc(NCc1ccc(Cl)c(Cl)c1)n2[C@@H]1O[C@H](CO)[C@@H](O)[C@H]1O,GI50,HCT-116 [1],26 µM
same,IC50,[2],9.1 µM
same,IC50,[3],> 400 µM
Nc1ncnc2c1nc(NCc1ccc3ncccc3c1)n2[C@@H]1O[C@H](COCc2ccc(C(F)(F)F)cc2)[C@@H](O)[C@H]1O,GI50,HCT-116 [1],27 µM
same,Kd,[4],0.06 µM
same,IC50,[2],0.6 µM
same,IC50,[3],> 400 µM
COC[C@H]1O[C@@H](n2c(NCc3ccc(Cl)c(Cl)c3)nc3c(N)ncnc32)[C@H](O)[C@@H]1O,GI50,HCT-116 [1],> 80 µM
same,IC50,[2],3.2 µM
same,IC50,[3],> 400 µM
CNc1nc2c(N)ncnc2n1[C@@H]1O[C@H](CO)[C@@H](O)[C@H]1O,GI50,HCT-116 [1],13 µM
same,IC50,[2],17 µM
same,IC50,[3],> 400 µM
